Experimental data taken from ChEMBL document CHEMBL4138248, “Discovery of naphtho[1,2-d]oxazole derivatives as potential anti-HCV agents through inducing heme oxygenase-1 expression” (Eur J Med Chem, 2018).
Active and inactive are the calls of the source. No cut-off for these calls is given here.

Columns and labels:
[1] = Cytotoxicity against human Ava5 cells assessed as cell viability at 20 uM after 72 hrs by XTT assay relative to control; format: cell-based; conditions: read-out: Activity
Method in brief: (§1)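 XTT viability assay run alongside the antiviral assays. Ava5 cells were plated at 5×10^3 per well and exposed to 20 or 200 μM for 72 h at 37 °C in humidified 5% CO₂. Viability is expressed as % of untreated cells.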

Hepatitis C virus [2] = experiment: Antiviral activity against HCV JFH-1 infected in human Huh7.5 cells assessed as inhibition of viral RNA replication after 3 days by RT-qPCR method; format: functional, organism-based; conditions: Hepacivirus hominis
Hepatitis C virus [3] = experiment: Antiviral activity against HCV infected in human Ava5 cells assessed as inhibition of NS5B protein synthesis after 3 days by Western blot method; format: functional, organism-based; conditions: Hepacivirus hominis
Method in brief: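 Ava5 cells, seeded at 5×10^4 per well and grown overnight, were treated for 3 days. Lysates were made in RIPA buffer and 10 µg protein was run on 10% SDS-PAGE. Blots were probed with anti-NS5B, with GAPDH as loading control.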

[4] = target: T1, Heme oxygenase 1 (Homo sapiens) (UniProt P09601); experiment: Induction of HO-1-mediated PKR mRNA expression in human Ava5 cells after 3 days by RT-qPCR method; format: cell-based
T1 sequence (whole entry): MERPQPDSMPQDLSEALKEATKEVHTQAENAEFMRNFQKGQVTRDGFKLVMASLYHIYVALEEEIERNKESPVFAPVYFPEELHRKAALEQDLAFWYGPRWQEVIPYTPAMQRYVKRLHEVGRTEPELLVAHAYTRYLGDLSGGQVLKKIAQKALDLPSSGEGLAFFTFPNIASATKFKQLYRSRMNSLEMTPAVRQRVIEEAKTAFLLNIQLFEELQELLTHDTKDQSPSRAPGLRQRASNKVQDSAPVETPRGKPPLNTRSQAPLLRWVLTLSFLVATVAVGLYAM
Method in brief: (§2)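 Ava5 cells were treated for 3 days at the indicated concentrations. Target mRNAs were measured by RT-qPCR with specific primers and normalized to endogenous gapdh. Results are relative to DMSO-treated cells.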

[5] = target: T1, Heme oxygenase 1 (Homo sapiens); experiment: Induction of HO-1-mediated OAS1 mRNA expression in human Ava5 cells after 3 days by RT-qPCR method; format: cell-based; method in brief: as §2
[6] = target: T1, Heme oxygenase 1 (Homo sapiens); experiment: Induction of HO-1-mediated IFN-alpha-5 mRNA expression in human Ava5 cells after 3 days by RT-qPCR method; format: cell-based; method in brief: as §2
[7] = target: T1, Heme oxygenase 1 (Homo sapiens); experiment: Induction of HO-1-mediated reduction on HCV NS3/4A protease activity in human Huh-7 cells transfected with pEG(DE4AB)SEAP/pNS3/4A after 3 days; format: cell-based
Method in brief: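 Huh-7 cells were co-transfected with the pEG(DE4AB)SEAP reporter and the NS3/4A expression plasmid pNS3/4A, then treated for 3 days. Secreted SEAP activity reports protease activity and is expressed as fold of untreated control (set to 1). Mean ± SD, n=3.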

[8] = target: T1, Heme oxygenase 1 (Homo sapiens); experiment: Induction of HO-1-mediated OAS3 mRNA expression in human Ava5 cells after 3 days by RT-qPCR method; format: cell-based; method in brief: as §2
[9] = Cytotoxicity against human Ava5 cells assessed as decrease in cell viability after 72 hrs by XTT assay; format: cell-based
Method in brief: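 XTT assay on […] Ava5 cells at 5×10^3 per well with serial dilutions for 72 h at 37 °C in 5% CO₂. CC50 is the concentration giving 50% growth inhibition.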

Homo sapiens = species on record: Homo sapiens; experiment: Upregulation of HO-1 protein expression in human Ava5 cells after 3 days by Western blot method; format: functional, cell-based
Method in brief: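 Ava5 cells were treated for 3 days at the indicated concentrations. Lysates (10 µg protein, 10% SDS-PAGE, PVDF) were probed with anti-HO-1 and anti-GAPDH.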

Hepatitis C virus [10] = experiment: Antiviral activity against HCV infected in human Ava5 cells assessed as inhibition of viral RNA replication at 20 uM after 3 days by RT-qPCR method relative to control; format: functional, Hepacivirus hominis; conditions: Ava5, 72 h
Method in brief: (§3)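 Ava5 replicon cells were exposed to 5 or 20 μM for 3 days, starting from 10 mM DMSO stocks diluted in medium. HCV RNA was quantified by RT-qPCR against gapdh and expressed as % inhibition relative to untreated control. Ribavirin was the reference drug. Mean ± SD of three independent experiments.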

Hepatitis C virus [11] = experiment: Antiviral activity against HCV infected in human Ava5 cells assessed as inhibition of viral RNA replication at 5 uM after 3 days by RT-qPCR method relative to control; format: functional, Hepacivirus hominis; conditions: Ava5, 72 h; method in brief: as §3
[12] = Cytotoxicity against human Ava5 cells assessed as cell viability at 200 uM after 72 hrs by XTT assay relative to control; format: cell-based; conditions: read-out: Activity; method in brief: as §1
Hepatitis C virus [13] = experiment: Antiviral activity against HCV infected in human Ava5 cells assessed as inhibition of viral RNA replication at 1 uM after 3 days in presence of HO-1 inhibitor SnPP by RT-qPCR method; format: functional, organism-based; conditions: Hepacivirus hominis
Method in brief: (§4)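 Ava5 cells were co-incubated for 3 days with test compound at 1 μM plus the HO-1 inhibitor SnPP (tin protoporphyrin IX) at 0–5 μM. Lysates went to western blot for NS5B and GAPDH. RNA went to RT-qPCR normalized to gapdh mRNA. Mean ± SD of three independent experiments.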

Hepatitis C virus [14] = experiment: Antiviral activity against HCV infected in human Ava5 cells assessed as inhibition of viral RNA replication after 3 days by RT-qPCR method; format: functional, organism-based, Hepacivirus hominis; conditions: Ava5, 72 h
Method in brief: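 Ava5 cells (Huh-7 hepatoma cells carrying an HCV replicon, grown in DMEM/10% FBS with 1 mg·mL⁻¹ G418) were treated for 3 days with a range of concentrations. HCV RNA was measured by RT-qPCR and normalized to cellular gapdh mRNA. Values are mean ± SD of three independent experiments, each in triplicate.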

Hepatitis C virus [15] = experiment: Potency index, ratio of ribavirin IC50 to test compound IC50 for HCV; format: functional, Hepacivirus hominis
Hepatitis C virus [16] = experiment: Antiviral activity against HCV infected in human Ava5 cells assessed as inhibition of NS5B protein synthesis at 1 uM after 3 days in presence of HO-1 inhibitor SnPP by Western blot method; format: functional, organism-based; conditions: Hepacivirus hominis; method in brief: as §4

Activity [4]: Dose-dependent effect | Activity [5]: Dose-dependent effect | Activity [6]: Dose-dependent effect | Activity [7]: Dose-dependent effect | Activity [8]: Dose-dependent effect | IC50 (Hepatitis C virus [14]): 0.63 µM
Structure (SMILES): COc1ccc(Nc2cc3oc(-c4ccco4)nc3c3ccccc23)cc1
viability at 72 h, 20 µM [1]: 89.5% | inhibition (Hepatitis C virus [2]): Dose-dependent effect | inhibition (Hepatitis C virus [3]): Dose-dependent effect | CC50 at 72 h [9]: 144 µM | Activity (Homo sapiens): Dose-dependent effect | inhibition at 20 µM (Hepatitis C virus [10]): 94.6% | inhibition at 5 µM (Hepatitis C virus [11]): 92.1% | viability at 72 h, 200 µM [12]: 32.3% | inhibition (Hepatitis C virus [13]): inactive | Ratio IC50 (Hepatitis C virus [15]): 21 | inhibition (Hepatitis C virus [16]): inactive
